Measured values from ChEMBL document CHEMBL1130206, “Arylcarbamate derivatives of 1-piperidineethanol as potent ligands for 5-HT4 receptors” (J Med Chem, 1997).

Tests used:
[1] = target: T1, 5-hydroxytryptamine receptor 4 (Rattus norvegicus, UniProt Q62758); test: Binding affinity (Ki+/-SEM) against 5-hydroxytryptamine 4 receptor from cheng Prusoff equation by using [3H]GR-113808 in rat striatum
How it was run: (§1)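 Rat striatal membranes in 50 mM Hepes pH 7.4, 0.1–0.2 mg protein in 0.5 mL, with [3H]GR 113808. Seven drug concentrations, tested in triplicate. Nonspecific binding defined with 10 μM ML 10302. Bound ligand collected by filtration on PEI-soaked GF/B filters, washed with 50 mM Tris-HCl pH 8.4, counted by scintillation. IC50 fitted, Ki from Cheng–Prusoff, ±SEM.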

[2] = target: T2, 5-hydroxytryptamine receptor 4 (Cavia porcellus, UniProt O70528); test: The antagonist activity was calculated as the concentration which produced a 50% reduction against 5-hydroxytryptamine 4 receptor in guinea pig ileum.; format: functional, tissue-based
T2 sequence (O70528 whole entry): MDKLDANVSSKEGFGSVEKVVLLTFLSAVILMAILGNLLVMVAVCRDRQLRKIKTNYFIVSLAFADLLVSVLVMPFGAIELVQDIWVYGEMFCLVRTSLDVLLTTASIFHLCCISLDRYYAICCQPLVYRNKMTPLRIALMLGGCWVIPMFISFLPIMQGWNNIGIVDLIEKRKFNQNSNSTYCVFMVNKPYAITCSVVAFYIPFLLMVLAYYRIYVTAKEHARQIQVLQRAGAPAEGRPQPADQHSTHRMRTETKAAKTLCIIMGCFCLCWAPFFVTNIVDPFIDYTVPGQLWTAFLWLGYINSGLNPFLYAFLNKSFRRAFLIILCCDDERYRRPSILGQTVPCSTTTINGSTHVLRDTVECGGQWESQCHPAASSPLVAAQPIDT

[3] = target: T2, 5-hydroxytryptamine receptor 4; test: concentration which gave a 50% increase in the response to electrical stimulation against 5-hydroxytryptamine 4 receptor in the guinea pig ileum.; format: functional, tissue-based
How it was run: (§2)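 Guinea pig ileum myenteric plexus–longitudinal muscle strip, 0.5 g tension, transmural stimulation at 0.2 Hz and 1.5 ms. Phenoxybenzamine 10^-7 M present, voltage set to give 50% of supramaximal contraction. After two reproducible cumulative 5-HT curves, a cumulative agonist curve was run (60–120 s contact). EC50 = concentration giving 50% increase of the stimulated response, relative to maximum. Max effect expressed as % of 5-HT maximum, 95% confidence limits.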

[4] = target: T1, 5-hydroxytryptamine receptor 4; test: Binding affinity at 5-hydroxytryptamine 4 receptor in rat striatal membranes by [3H]GR-113808 displacement.; format: cell membranes, Striatum, Membrane; how it was run: as §1
[5] = organism: Cavia porcellus; test: Antagonist activity was calculated as the concentration which produced a 50% reduction in the submaximal of 5-HT induced contractions guinea pig ileum; format: functional
[6] = organism: Cavia porcellus; test: Agonist activity was assessed as the concentration which gave a 50% increase in the response to electrical stimulation in the guinea pig ileum; format: functional; how it was run: as §2
[7] = organism: Cavia porcellus; test: Agonist activity was assessed as the concentration which gave a 50% increase in the response to electrical stimulation in the guinea pig ileum; NA is not active; format: functional; how it was run: as §2
[8] = organism: Cavia porcellus; test: Antagonist activity was calculated as the concentration which produced a 50% reduction in the submaximal of 5-HT induced contractions guinea pig ileum and is expressed as percent of the maximum 5-HT response = 60%; format: functional
[9] = organism: Cavia porcellus; test: Agonist activity was assessed as the concentration which gave a 50% increase in the response to electrical stimulation in the guinea pig ileum and is expressed as percent of the maximum 5-HT response = 14%; format: functional; how it was run: as §2
[10] = organism: Cavia porcellus; test: Agonist activity was assessed as the concentration which gave a 50% increase in the response to electrical stimulation in the guinea pig ileum and is expressed as percent of the maximum 5-HT response = 78%; format: functional; how it was run: as §2
[11] = organism: Cavia porcellus; test: Antagonist activity was calculated as the concentration which produced a 50% reduction in the submaximal of 5-HT induced contractions guinea pig ileum and is expressed as percent of the maximum 5-HT response = 70%; format: functional
[12] = target: T2, 5-hydroxytryptamine receptor 4; test: The antagonist activity was calculated as the concentration which produced a 50% reduction against 5-hydroxytryptamine 4 receptor in guinea pig ileum. 95% confidence limits are in brackets.; format: functional, tissue-based
[13] = target: T2, 5-hydroxytryptamine receptor 4; test: concentration which gave a 50% increase in the response to electrical stimulation against 5-hydroxytryptamine 4 receptor in the guinea pig ileum. Activity expressed as percent of the maximum 5-HT response given in brackets.; format: functional, tissue-based; how it was run: as §2

T1 sequence (Q62758 whole entry): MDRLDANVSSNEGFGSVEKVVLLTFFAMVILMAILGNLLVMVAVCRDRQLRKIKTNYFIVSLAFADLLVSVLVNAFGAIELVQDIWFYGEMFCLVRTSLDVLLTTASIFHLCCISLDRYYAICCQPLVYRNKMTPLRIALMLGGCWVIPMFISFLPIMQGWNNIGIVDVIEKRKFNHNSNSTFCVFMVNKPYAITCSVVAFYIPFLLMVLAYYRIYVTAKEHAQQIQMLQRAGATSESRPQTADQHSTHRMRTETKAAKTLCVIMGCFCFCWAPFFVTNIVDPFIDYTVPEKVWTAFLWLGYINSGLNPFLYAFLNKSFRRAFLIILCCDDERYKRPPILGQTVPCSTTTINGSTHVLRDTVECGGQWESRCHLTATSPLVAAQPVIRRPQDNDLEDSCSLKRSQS

Row | SMILES | Ki [1] [nM] | Ki [4] [nM] | IC50 [5] [nM] | also measured
1 | CCOc1ccccc1NC(=O)OCCN1CC(C)C[C@@H](C)C1 (single isomer, unassigned) |  | 1.16 | 100 | EC50 [6]: > 1000 nM
2 | Cn1cc(C(=O)OCC2CCN(CCNS(C)(=O)=O)CC2)c2ccccc21 |  |  | 13 | EC50 [7]: Not Active
3 | COc1ccccc1NC(=O)OCCN1C[C@H](C)C[C@H](C)C1 |  | 2.6 |  | IC50 [8]: 160 nM; EC50 [6]: > 1000 nM
4 | Nc1cccc(NC(=O)OCCN2CCCCC2)c1 | > 1000 |  |  | 
5 | CCOc1ccccc1NC(=O)OCCN1CCCCC1 |  | 2.6 | 62 | EC50 [6]: > 1000 nM
6 | COc1cc(N)c(Cl)cc1C(=O)OCCN1C[C@H](C)C[C@H](C)C1 |  | 0.26 | 11 | EC50 [7]: Not Active
7 | COc1cc(N)c(Cl)cc1C(=O)OCCN1CCCCC1 |  |  |  | EC50 [10]: 4 nM
8 | Nc1ccccc1NC(=O)OCCN1CCCCC1 | > 1000 |  |  | 
9 | CCOc1ccccc1NC(=O)OCCN1C[C@H](C)C[C@H](C)C1 |  | 1.05 |  | EC50 [6]: > 1000 nM; IC50 [11]: 30 nM
10 | CCN(CC)CCOC(=O)c1cc(Cl)c(N)cc1OC |  |  | 77 | EC50 [7]: Not Active
11 | COc1ccc(NC(=O)OCCN2CCCCC2)cc1 |  | > 1000 |  | 
12 | O=C(Nc1ccc(Cl)cc1)OCCN1CCCCC1 |  | 728 |  | 
13 | Nc1ccc(NC(=O)OCCN2CCCCC2)cc1 | > 1000 |  |  | 
14 | O=C(Nc1ccccc1)OCCN1CCCCC1 |  | 31.7 | ~1000 | EC50 [6]: > 1000 nM

Further lines, with some results ahead:

Row | Ki [1] [nM] | Ki [4] [nM] | IC50 [5] [nM] | SMILES | also measured
15 | 2.4 |  |  | COc1cc(N)c(Cl)cc1NC(=O)OCCN1CC(C)CC(C)C1 (centres undefined) | IC50 [2]: 180 nM; EC50 [3]: > 1000 nM
16 |  | 469 |  | COc1cccc(NC(=O)OCCN2CCCCC2)c1 | 
17 |  | > 1000 |  | COc1ccccc1NC(=O)CCCN1CCCCC1 | 
18 | > 1000 |  |  | COc1cc(N)c(Cl)cc1NC(=O)CCCN1CCCCC1 | 
19 |  | 8.9 | ~300 | COc1ccccc1NC(=O)OCCN1CCCCC1 | EC50 [9]: ~100 nM
20 |  | 81 |  | COc1ccccc1NC(=O)OCCCN1CCCCC1 | 
21 | 39 |  |  | COc1cc(N)c(Cl)cc1NC(=O)OCCN1CCCCC1 | EC50 [3]: > 1000 nM
22 | 14.5 |  |  | COc1cc(N)c(Cl)cc1NC(=O)OCCN1CCCCCC1 | IC50 [12]: 207 nM; EC50 [3]: 100 nM
23 | 25.1 |  |  | COc1cc(N)c(Cl)cc1NC(=O)OCCN1CCC(C)CC1 | IC50 [2]: 200 nM; EC50 [13]: 60 nM
24 | 10.2 |  |  | COc1cc(N)c(Cl)cc1NC(=O)OCCN1CCCC(C)C1 (centres undefined) | 
25 |  | 4.2 | 30 | COc1ccc(Cl)cc1NC(=O)OCCN1CCCCC1 | EC50 [9]: ~1000 nM
26 |  | > 1000 |  | O=C(Nc1ccccc1Cl)OCCN1CCCCC1 | 
27 | 125 |  |  | COc1cc(N)c(Cl)cc1NC(=O)OCCN1CCCC1 | EC50 [13]: 200 nM
28 |  | 60.8 | > 1000 | O=C(Nc1cccc(Cl)c1)OCCN1CCCCC1 | EC50 [6]: > 1000 nM
29 | 150 |  |  | CCN(CC)CCOC(=O)Nc1cc(Cl)c(N)cc1OC | IC50 [2]: 1000 nM; EC50 [13]: 300 nM
